Data as given in ChEMBL document CHEMBL5042515, “Design and Evaluation of a Novel Peptide-Drug Conjugate Covalently Targeting SARS-CoV-2 Papain-like Protease” (J Med Chem, 2022).
Active and inactive are the calls of the source. The calls are words filed in the database; no cut-off is given here. *1 amine or outer side, *2 acyl side, *3 side chain or, on linkers, in order; H or OH if unused. Where a SMILES comes first, the peptide text is derived from it. Bridges are numbered along the chain shown (N, C = ends). [ ]: non-standard residue; d: D form. The star is where a group is joined. Met(S-mXyl) = C[S+](CC[C@H](N[*:1])C(=O)[*:2])Cc1cccc(C[*:3])c1; 5FAM = O=C1OC2(c3ccc(O)cc3Oc3cc(O)ccc32)c2ccc(C(=O)*)cc21; X2 = C[S+](CC[C@@H](N[*:1])C(=O)[*:2])Cc1cccc(C[*:3])c1; X1 = Cc1ccc(N*)cc1C(=O)NC(C)c1cccc2ccccc12

Legend:
[1] = system: Severe acute respiratory syndrome coronavirus 2; experiment: Binding affinity to SARS-CoV-2 PLpro assessed as covalent bond formation at 10 uM incubated for 1 hr by SDS-PAGE analysis
In short: (§1)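 FAM-labeled peptides (10 μM) incubated with purified SARS-CoV-2 PLpro (5 μM) in PBS for 1 h. Covalent adduct detected by SDS gel analysis.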

[2] = system: Severe acute respiratory syndrome coronavirus 2; experiment: Inhibition of SARS-CoV-2 PLpro using LRGG-ACC as substrate at <=1000 uM preincubated for 60 mins followed by substrate addition and measured for 30 mins by enzymatic assay; details: dose microM <=1000, time 90.0 min
In short: (§2)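 Recombinant His-tagged SARS-CoV-2 PLpro (E. coli BL21(DE3), Ni-NTA then gel filtration) at 0.1 μM, preincubated 1 h at 37 °C with inhibitor diluted from 800 μM. Buffer: 50 mM HEPES pH 7.4, 0.1 mg/mL BSA, 5 mM DTT. Ac-LRGG-ACC substrate at 1 μM final. Fluorescence read at ex 355/em 460 nm for 30 min, at least three times; IC50 from curve fitting.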

[3] = system: Severe acute respiratory syndrome coronavirus 2; experiment: Covalent binding affinity to SARS-CoV-2 PLpro by SDS-PAGE analysis
[4] = Inhibition of SARS-CoV-2 PLpro using LRGG-ACC as substrate preincubated for 60 mins followed by substrate addition and measured for 30 mins by enzymatic assay; design: species or system Severe acute respiratory syndrome coronavirus 2; in short: as §2
[5] = system: Severe acute respiratory syndrome-related coronavirus; experiment: Inhibition of SARS-CoV PLpro using LRGG-ACC as substrate at <=1000 uM preincubated for 60 mins followed by substrate addition and measured for 30 mins by enzymatic assay; details: dose microM <=1000, time 90.0 min
[6] = molecular target: Replicase polyprotein 1ab (Middle East respiratory syndrome-related coronavirus (isolate UnitedKingdom/H123990006/2012) (Betacoronavirus England 1) (Humancoronavirus EMC)) (UniProt K9N7C7); experiment: Inhibition of MERS PLpro using LRGG-ACC as substrate upto 1000 uM preincubated for 60 mins followed by substrate addition and measured for 30 mins by enzymatic assay; details: dose microM <=1000, time 90.0 min
[7] = Drug uptake in human HeLa cells at 10 uM for 4 hrs by tryphan blue staining based flow cytometry relative to control; format: ADME, cell-based
[8] = system: Severe acute respiratory syndrome coronavirus 2; experiment: Binding affinity to SARS-CoV-2 PLpro assessed as covalent bond formation at Cys111 at 10 uM incubated for 1 hr by SDS-PAGE analysis
[9] = Hemolytic activity against mouse erythrocyte at 0 to 60 uM for 1.5 hrs by microplate reader analysis; format: toxicity, cell-based; details: dose 0-60 µM
In short: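 Fresh mouse erythrocytes washed and resuspended in PBS at 10^8/mL, then exposed to serial dilutions starting at 60 μM for 1.5 h at 37 °C. Supernatant hemoglobin read by absorbance. 0.1% Triton X-100 used as 100% control and PBS as blank; % hemolysis calculated relative to both.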

[10] = system: Severe acute respiratory syndrome coronavirus 2; experiment: Covalent binding affinity to SARS-CoV-2 PLpro assessed as reaction efficiency at 0 to 25 uM for 2 hrs by SDS-PAGE analysis; details: dose 0-25 µM
In short: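 Purified SARS-CoV-2 PLpro (5 μM) incubated with peptide at 0, 2.5, 5, 10, 15, 20 and 25 μM in PBS (pH 7.4, 37 °C). Conjugation resolved on 15% SDS-PAGE.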

[11] = system: Severe acute respiratory syndrome coronavirus 2; experiment: Covalent binding affinity to SARS-CoV-2 PLpro assessed as reaction efficiency at 10 uM for 1 hr by SDS-PAGE analysis; in short: as §1
[12] = system: Severe acute respiratory syndrome coronavirus 2; experiment: Covalent binding affinity to SARS-CoV-2 PLpro assessed as reaction efficiency at 10 uM and incubated for 0.5 to 4 hrs by SDS-PAGE analysis; details: time 0.5-4 hrs, TDE = time-dependent effect
In short: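 Peptide (10 μM) with purified SARS-CoV-2 PLpro (5 μM) in PBS, pH 7.4, 37 °C, sampled at 0.5, 1, 2, 3 and 4 h. Conjugate band resolved on 15% SDS-PAGE.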

[13] = Inhibition of SARS-CoV PLpro using LRGG-ACC as substrate preincubated for 60 mins followed by substrate addition and measured for 30 mins by enzymatic assay; design: species or system Severe acute respiratory syndrome-related coronavirus
HEK-293T [14] = experiment: Antiviral activity against HEK293T cells co-transfected with plasmids encoding Myc-tagged ISG15, E1/E2/E3 ubiquitin ligases, SARS-CoV-2 PLpro fused with EGFP assessed as recovery of intracellular ISGylation level incubated for 24 hrs by immunoblot analysis; format: functional, cell-based; details: Homo sapiens
In short: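 HEK293T cells co-transfected with Myc-ISG15, E1/E2/E3 ligases and EGFP-fused SARS-CoV-2 PLpro, then kept 24 h at 37 °C in DMEM with 5% FBS plus conjugate. Lysates BCA-normalised, 30 μg per lane. Western blot probed with anti-ISG15, anti-GFP and anti-GAPDH (1:1000), ECL detection.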

HEK-293T [15] = experiment: Antiviral activity in HEK293T cells co-transfected with plasmids encoding Renilla luciferase, Firefly luciferase is driven by IFN-beta promoter, MAVS assessed as recovery of suppressed IFN-beta promoter activity at 100 uM by Dual-Luciferase reporter assay; format: functional, cell-based; details: Homo sapiens
In short: (§3)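 HEK293T cells co-transfected with Renilla luciferase reference, IFN-β promoter-driven firefly luciferase, MAVS and SARS-CoV-2 PLpro, then treated with conjugate. Activity scaled to the ISG15-plasmid positive control set as 100%; blank plasmid as negative control; unpaired two-tailed t-test.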

A549 = experiment: Cytotoxicity against human A549 cells assessed as inhibition of cell growth at 1.56 to 100 uM incubated for 24 hrs by MTT assay; format: toxicity, cell-based; details: a549, 24 h, dose 1.56-100 µM
In short: (§4)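 A549 (RPMI-1640) or 293T (DMEM) cells with 10% FBS, plated overnight, then treated 24 h at 1.56–100 μM in medium with 5% FBS. MTT (5 mg/mL reagent) added for 4 h at 37 °C, dissolved in DMSO, absorbance read at 490 nm. DMSO-only control; at least three independent measurements.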

HEK-293T [16] = experiment: Cytotoxicity against HEK293T cells assessed as inhibition of cell growth at 1.56 to 100 uM incubated for 24 hrs by MTT assay; format: toxicity, cell-based; details: human, dose 1.56-100 µM; in short: as §4
[17] = system: Severe acute respiratory syndrome coronavirus 2; experiment: Covalent binding affinity to SARS-CoV-2 PLpro Cys111 at 30 uM for 4 hrs by In-gel trypsin digestion based MS-MS analysis
In short: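 Peptide (30 μM) with PLpro (5 μM) in Tris buffer, 37 °C, 4 h. Conjugate band excised from 15% SDS-PAGE, destained with ammonium bicarbonate/acetonitrile and trypsin-digested overnight at 16 °C. Peptides extracted in 50% acetonitrile/0.5% formic acid for MS/MS mapping of the modified residue.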

HEK-293T [18] = experiment: Antiviral activity in HEK293T cells co-transfected with plasmids encoding Renilla luciferase, Firefly luciferase is driven by IFN-beta promoter, MAVS assessed as recovery of suppressed IFN-beta promoter activity at 10 to 100 uM by Dual-Luciferase reporter assay relative to control; format: functional, cell-based; details: Homo sapiens, dose 10-100 µM; in short: as §3
HEK293T = experiment: Covalent binding affinity to SARS-CoV-2 PLpro spiked in HEK293T cells lysate at 10 uM incubated for 1 hr by SDS gel analysis; format: subcellular; details: Severe acute respiratory syndrome coronavirus 2
In short: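 293T cell lysate (300 μg protein) spiked with PLpro (5 μM), then treated with 10 μM FAM-labeled peptide. Labeling read as fluorescent bands on gel.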

SMILES: CC(C)C[C@H](N)C(=O)N[C@@H](CCCNC(=N)N)C(=O)NCC(=O)NCC(=O)N[C@H]1CC[S+](C)Cc2cccc(c2)CSC[C@@H](C(=O)O)NC(=O)[C@H](C)NC(=O)[C@H](C)NC(=O)[C@H](C)NC1=O (stereo partly drawn) (H-LRGG[Met(S-mXyl)]AAAC-OH; thioether 5-9)
- Activity [1]: Active
- inhibition [2]: inactive

SMILES: Cc1ccc(NC(=O)CC[C@H](N)C(=O)N[C@@H](CC(C)C)C(=O)N[C@@H](CCCNC(=N)N)C(=O)NCC(=O)NCC(=O)O)cc1C(=O)NC(C)c1cccc2ccccc12 (stereo partly drawn) (H-E(X1)LRGG-OH)
- Activity [3]: inactive
- IC50 [4]: 15.4 µM
- inhibition [5]: inactive
- inhibition [6]: inactive
- Drug uptake [7]: Active

SMILES: CC(C)C[C@H](N)C(=O)N[C@H]1CSCc2cccc(c2)C[S+](C)CC[C@H](C(=O)O)NC(=O)CNC(=O)CNC1=O (stereo partly drawn) (H-LCGG[X2]-OH; thioether 2-5)
- inhibition [2]: inactive

SMILES: CC(C)C[C@H](N)C(=O)N[C@H]1CC[S+](C)Cc2cccc(c2)CSC[C@@H](C(=O)O)NC(=O)CNC(=O)CNC1=O (stereo partly drawn) (H-L[Met(S-mXyl)]GGC-OH; thioether 2-5)
- inhibition [2]: inactive

SMILES: C[S+]1CC[C@@H](C(=O)O)NC(=O)CNC(=O)CNC(=O)[C@H](CCCNC(=N)N)NC(=O)[C@@H](N)CSCc2cccc(c2)C1 (stereo partly drawn) (H-CRGG[Met(S-mXyl)]-OH; thioether 1-5)
- Activity [1]: Active
- Activity [8]: Active
- inhibition [2]: inactive

SMILES: Cc1ccc(NC(=O)CC[C@H](N)C(=O)N[C@H]2CC[S+](C)Cc3cccc(c3)CSC[C@@H](C(=O)O)NC(=O)CNC(=O)[C@H](CCCNC(=N)N)NC(=O)[C@H](CC(C)C)NC2=O)cc1C(=O)NC(C)c1cccc2ccccc12 (stereo partly drawn) (H-E(X1)[Met(S-mXyl)]LRGC-OH; thioether 2-6)
- Activity [9]: Non-Toxic
- Activity [3]: Active
- Activity [10]: Dose-Dependent Effect
- Activity [11]: Active
- Activity [12]: Tde
- IC50 [4]: 7.4 µM
- IC50 [13]: 3.43 µM
- inhibition [6]: inactive
- Activity (HEK-293T [14]): Dose-Dependent Effect
- Activity (HEK-293T [15]): inactive
- Activity (A549): Non-Toxic
- Activity (HEK-293T [16]): Non-Toxic
- Drug uptake [7]: Active

SMILES: Cc1ccc(N)cc1C(=O)NC(C)c1cccc2ccccc12 (stereo not drawn)
- Activity [9]: Non-Toxic
- IC50 [13]: 2.6 µM
- inhibition [6]: inactive
- Activity (A549): Non-Toxic
- Activity (HEK-293T [16]): Non-Toxic

SMILES: Cc1ccc(NC(=O)CC[C@H](N)C(=O)N[C@H]2CSCc3cccc(c3)C[S+](C)CC[C@@H](C(=O)O)NC(=O)CNC(=O)[C@H](CCCNC(=N)N)NC(=O)[C@H](CC(C)C)NC2=O)cc1C(=O)NC(C)c1cccc2ccccc12 (stereo partly drawn) (H-E(X1)CLRG[Met(S-mXyl)]-OH; thioether 2-6)
- Activity [9]: Non-Toxic
- Activity [17]: Active
- Activity [3]: Active
- Activity [10]: Dose-Dependent Effect
- IC50 [4]: 8.63 µM
- inhibition [5]: Active
- inhibition [6]: inactive
- Activity (HEK-293T [14]): Dose-Dependent Effect
- Activity (HEK-293T [18]): Dose-Dependent Effect
- Activity (A549): Non-Toxic
- Activity (HEK-293T [16]): Non-Toxic
- Drug uptake [7]: Active

SMILES: CC(C)C[C@@H]1NC(=O)[C@@H](N)CSCc2cccc(c2)C[S+](C)CC[C@@H](C(=O)O)NC(=O)CNC(=O)[C@H](CCCNC(=N)N)NC1=O (stereo partly drawn) (H-CLRG[Met(S-mXyl)]-OH; thioether 1-5)
- Activity [1]: Active
- Activity [8]: Active
- inhibition [2]: inactive

SMILES: CC(C)C[C@@H]1NC(=O)[C@@H](N)CC[S+](C)Cc2cccc(c2)CSC[C@@H](C(=O)O)NC(=O)CNC(=O)[C@H](CCCNC(=N)N)NC1=O (stereo partly drawn) (H-[Met(S-mXyl)]LRGC-OH; thioether 1-5)
- inhibition [2]: inactive

SMILES: CC(C)C[C@H](N)C(=O)N[C@@H](CCCNC(=N)N)C(=O)NCC(=O)NCC(=O)N[C@H]1CSCc2cccc(c2)C[S+](C)CC[C@@H](C(=O)O)NC(=O)[C@H](C)NC(=O)[C@H](C)NC(=O)[C@H](C)NC1=O (stereo partly drawn) (H-LRGGCAAA[Met(S-mXyl)]-OH; thioether 5-9)
- Activity [1]: Active
- Activity [8]: Active
- inhibition [2]: inactive

SMILES: Cc1ccc(NC(=O)CC[C@H](NC(=O)c2ccc3c(c2)C(=O)OC32c3ccc(O)cc3Oc3cc(O)ccc32)C(=O)N[C@H]2CC[S+](C)Cc3cccc(c3)CSC[C@@H](C(=O)O)NC(=O)CNC(=O)[C@H](CCCNC(=N)N)NC(=O)[C@H](CC(C)C)NC2=O)cc1C(=O)NC(C)c1cccc2ccccc12 (stereo partly drawn) (5FAM-E(X1)[Met(S-mXyl)]LRGC-OH; thioether 2-6)
- Activity (HEK293T): Active

SMILES: Cc1ccc(NC(=O)CC[C@H](NC(=O)c2ccc3c(c2)C(=O)OC32c3ccc(O)cc3Oc3cc(O)ccc32)C(=O)N[C@H]2CSCc3cccc(c3)C[S+](C)CC[C@@H](C(=O)O)NC(=O)CNC(=O)[C@H](CCCNC(=N)N)NC(=O)[C@H](CC(C)C)NC2=O)cc1C(=O)NC(C)c1cccc2ccccc12 (stereo partly drawn) (5FAM-E(X1)CLRG[Met(S-mXyl)]-OH; thioether 2-6)
- Activity (HEK293T): Active

SMILES: C[S+]1CC[C@H](N)C(=O)N[C@@H](CCCNC(=N)N)C(=O)NCC(=O)NCC(=O)N[C@H](C(=O)O)CSCc2cccc(c2)C1 (stereo partly drawn) (H-[Met(S-mXyl)]RGGC-OH; thioether 1-5)
- Activity [1]: Active
- inhibition [2]: inactive
